Values after ≈ are worked out from the molar mass of the structure shown.
How the values were obtained:
[1] = tested on: Mycobacterium tuberculosis; assay: Antibacterial activity against replicating form of Mycobacterium tuberculosis MC2 6220 assessed as growth inhibition after 7 days by high-throughput screening assay; assay type: functional; details: MC2 6220, 168 h
Procedure, shortened: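 Attenuated Mtb mc26220 ΔpanCDΔlysA in 7H9 with glycerol, tyloxapol, OADC, casein amino acids, 240 μg/mL L-lysine, 24 μg/mL pantothenate. Mid-log cells diluted to OD580 0.01 in 384-well plates, compound in DMSO, 7 days at 37 °C, 20% O2, 5% CO2. OD580 read; MIC90 = 90% growth inhibition vs DMSO.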

[2] = tested on: Mycobacterium tuberculosis; assay: Antibacterial activity against non-replicating form of Mycobacterium tuberculosis MC2 6220 assessed as growth inhibition after 3 days by high-throughput screening assay; assay type: functional; details: MC2 6220, 72 h
Procedure, shortened: (§1)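 Log-phase mc26220 washed in PBS/tyloxapol, resuspended in Sauton's-based NR medium (butyrate, 0.5 mM NaNO2, pH 5.0) at OD580 0.1. Compound exposure 3 days at 37 °C, 1% O2, 5% CO2. Then R medium added (5-fold dilution), 7 days outgrowth at 20% O2. OD580 read; MIC90 = 90% inhibition vs DMSO.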

[3] = Selectivity index, ratio of LD50 for human HepG2 cells to MIC90 for replicating form of Mycobacterium tuberculosis mc'2 6220; assay type: toxicity, cell-based; details: read-out: Selectivity Index
Procedure, shortened: (§2)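 HepG2 in DMEM with 10% FBS, pyruvate, glutamine, HEPES and nonessential amino acids, seeded 3000 cells/well in 384-well plates. Compound for 2 days at 1% final DMSO. ATP read by CellTiter-Glo luminescence. LD50 = 50% drop in ATP signal vs DMSO. SI = LD50/MIC90 against replicating Mtb.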

[4] = Cytotoxicity against human HepG2 cells assessed as decrease in ATP signal after 2 days by CellTiter-Glo assay; assay type: cell-based; details: read-out: LD50; procedure, shortened: as §2
[5] = tested on: Mycobacterium tuberculosis; assay: Antibacterial activity against replicating form of wild type Mycobacterium tuberculosis H37Rv assessed as growth inhibition after 7 days by high-throughput screening assay; assay type: functional; details: 168 h
Procedure, shortened: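 Wild-type H37Rv in 7H9 with glycerol, tyloxapol, ADN, in 96-well plates. Set up as the 384-well screen: OD580 0.01 start, compound in DMSO, 7 days at 37 °C, 20% O2, 5% CO2. OD580 read; MIC90 = 90% growth inhibition vs DMSO control.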

[6] = tested on: Mycobacterium tuberculosis; assay: Antibacterial activity against non-replicating form of wild type Mycobacterium tuberculosis H37Rv assessed as growth inhibition after 3 days by high-throughput screening assay; assay type: functional; details: 72 h
[7] = Selectivity index, ratio of LD50 for human HepG2 cells to MIC90 for replicating form of Mycobacterium tuberculosis H37Rv; assay type: toxicity, cell-based; details: read-out: Selectivity Index; procedure, shortened: as §2
[8] = tested on: Mycobacterium tuberculosis; assay: Antibacterial activity against non-replicating form of Mycobacterium tuberculosis MC2 6220 assessed as growth inhibition after 7 days by high-throughput screening assay; assay type: functional; details: MC2 6220, 168 h; procedure, shortened: as §1

SMILES	MIC90 [1]	MIC90 [2]	selectivity ratio [3]	CC50 at 48 h [4]	MIC90 [5]	MIC90 [6]	selectivity ratio [7]	MIC90 [8]
CCCc1cc(=O)oc2c1c1c(c3oc([N+](=O)[O-])cc32)C=CC(c2ccccc2)O1 (configuration not stated)	20 µg/mL (≈ 49.6 µM)	6 µg/mL (≈ 14.9 µM)	0.1	3 µg/mL (≈ 7.44 µM)				
CCCc1cc(=O)oc2c1c(OCCN1CCOCC1)cc1[nH]c([N+](=O)[O-])cc12	> 50 µg/mL	> 50 µg/mL	< 0.5	25 µg/mL (≈ 62.3 µM)				
CCCc1cc(=O)oc2c1c(OCCN1CCCC1)cc1oc([N+](=O)[O-])cc12	< 0.2 µg/mL	< 0.2 µg/mL	> 5	1 µg/mL (≈ 2.59 µM)				
CCCc1cc(=O)oc2c1c(OC)cc1oc([N+](=O)[O-])cc12	< 0.2 µg/mL	< 0.2 µg/mL	> 2	0.3 µg/mL (≈ 0.989 µM)				
Cc1c(F)c(=O)oc2c3c(c4c(c12)OC(C)(C)CC4)O[C@H]([N+](=O)[O-])[C@H]3O (relative stereo)	< 0.1 µg/mL	< 0.1 µg/mL	> 128	13 µg/mL (≈ 35.6 µM)				
CCCc1cc(=O)oc2c3c(cc(OCCN4CCOCC4)c12)O[C@H]([N+](=O)[O-])[C@H]3O				2 µg/mL (≈ 4.76 µM)	0.08 µg/mL (≈ 0.19 µM)	0.08 µg/mL (≈ 0.19 µM)	20	
O=c1oc2c3c(cc(OCCN4CCOCC4)c2c2c1CCCC2)O[C@H]([N+](=O)[O-])[C@H]3O (racemic)	< 1 µg/mL	< 1 µg/mL	> 0.3	0.4 µg/mL (≈ 0.925 µM)				
CCCc1cc(=O)oc2cc(OCC=C(C)C)c3c(c12)OC(C)(C)C=C3	> 18 µg/mL	> 18 µg/mL		> 18 µg/mL				2 µg/mL (≈ 5.64 µM)
CCCc1cc(=O)oc2c3c(c4c(c12)OC(C)(C)C=C4)O[C@H]([N+](=O)[O-])[C@H]3O (relative stereo)	< 0.2 µg/mL	< 0.2 µg/mL	> 11	3 µg/mL (≈ 8.04 µM)				
CCCc1cc(=O)oc2cc(N3CCN(C(=O)C(C)CC)CC3)c3c(c12)OC(C)(C)C=C3 (configuration not stated)	> 22 µg/mL	> 22 µg/mL	< 1	22 µg/mL (≈ 50.2 µM)				
Cc1cc(=O)oc2c1c1c(c3oc([N+](=O)[O-])cc32)C=CC(C)(C)O1				1 µg/mL (≈ 3.06 µM)	0.08 µg/mL (≈ 0.244 µM)	0.2 µg/mL (≈ 0.611 µM)	16	
O=C(OCCOc1cc2c(c3oc(=O)c4c(c13)CCCC4)[C@H](O)[C@@H]([N+](=O)[O-])O2)c1cnccn1 (racemic)	< 1 µg/mL	< 1 µg/mL	> 0.3	0.4 µg/mL (≈ 0.852 µM)				
CCc1c(F)c(=O)oc2c1c1c(c3oc([N+](=O)[O-])cc32)C=CC(C)(C)O1				> 25 µg/mL	0.6 µg/mL (≈ 1.67 µM)	1 µg/mL (≈ 2.78 µM)	> 40	
CCCc1cc(=O)oc2cc(OCCN3CCCCC3)c3c(c12)OC(C)(C)C=C3	> 20 µg/mL	> 20 µg/mL		> 20 µg/mL				7 µg/mL (≈ 17.6 µM)
CC1(C)C=Cc2c(c3c(CN4CCSCC4)cc(=O)oc3c3cc([N+](=O)[O-])oc23)O1	< 0.3 µg/mL	< 0.3 µg/mL	> 5	1 µg/mL (≈ 2.33 µM)				
CCCc1cc(=O)oc2c3c(cc(OCCN4CCOCC4)c12)O[C@H]([N+](=O)[O-])[C@H]3C(C)C (racemic)	22 µg/mL (≈ 49.3 µM)	> 22 µg/mL	> 1	> 22 µg/mL				
Cc1c(F)c(=O)oc2c1c1c(c3oc([N+](=O)[O-])cc32)C=CC(C)(C)O1	< 0.1 µg/mL	0.2 µg/mL (≈ 0.579 µM)	> 510	> 50 µg/mL				
O=[N+]([O-])C1Cc2ccccc2O1 (configuration not stated)	0.4 µg/mL (≈ 2.42 µM)	0.4 µg/mL (≈ 2.42 µM)	6	3 µg/mL (≈ 18.2 µM)				
CCCc1cc(=O)oc2cc(N3CCNCC3)c3c(c12)OC(C)(C)C=C3.O=C(O)C(F)(F)F	23 µg/mL	> 23 µg/mL	0.5	12 µg/mL				

SMILES	MIC90 [1]	MIC90 [2]	selectivity ratio [3]	CC50 at 48 h [4]	MIC90 [5]	MIC90 [6]	selectivity ratio [7]	MIC90 [8]
O=[N+]([O-])c1cc2ccccc2o1	0.2 µg/mL (≈ 1.23 µM)	> 100 µg/mL	16	3 µg/mL (≈ 18.4 µM)				
CC1(C)C=Cc2c(c3c(CN4CCOCC4)cc(=O)oc3c3cc([N+](=O)[O-])oc23)O1	< 0.2 µg/mL	< 0.2 µg/mL	> 5	1 µg/mL (≈ 2.42 µM)				
CCCc1cc(=O)oc2c1c(OCCN1CCOCC1)cc1oc([N+](=O)[O-])c(COC(C)=O)c12	1 µg/mL (≈ 2.11 µM)	3 µg/mL (≈ 6.32 µM)	< 0.3	< 0.3 µg/mL				
CCCc1cc(=O)oc2c1c(OCCN1CCOCC1)cc1oc([N+](=O)[O-])c(C(C)C)c12	> 22 µg/mL	> 22 µg/mL	< 1	22 µg/mL (≈ 49.5 µM)				
CCCc1cc(=O)oc2cc(N(C)C)c3c(c12)OC(C)(C)C=C3	> 16 µg/mL	> 16 µg/mL		> 16 µg/mL				2 µg/mL (≈ 6.38 µM)
CCCc1cc(=O)oc2c3c(cc(OCCN4CCOCC4)c12)O[C@@H]([N+](=O)[O-])[C@@H]3O				0.8 µg/mL (≈ 1.9 µM)	0.08 µg/mL (≈ 0.19 µM)	0.08 µg/mL (≈ 0.19 µM)	10	
CC1(C)CCc2c3c(c4oc(=O)c5c(c4c2O1)CCCC5)[C@H](O)[C@@H]([N+](=O)[O-])O3	0.4 µg/mL (≈ 1.03 µM)	0.8 µg/mL (≈ 2.07 µM)	64	25 µg/mL (≈ 64.5 µM)				
CCCc1cc(=O)oc2cc(N3CCN(C(=O)Nc4ccc(F)c(Cl)c4)CC3)c3c(c12)OC(C)(C)C=C3	> 26 µg/mL	> 26 µg/mL		> 26 µg/mL				
CCCc1cc(=O)oc2cc(C#Cc3ccccn3)c3c(c12)OC(C)(C)C=C3	> 19 µg/mL	> 19 µg/mL		> 19 µg/mL				
CC1(C)CCc2c3c(c4oc(=O)c5c(c4c2O1)CCC5)[C@H](O)[C@@H]([N+](=O)[O-])O3	0.2 µg/mL (≈ 0.536 µM)	0.4 µg/mL (≈ 1.07 µM)	128	25 µg/mL (≈ 67 µM)				
CCCc1cc(=O)oc2cc(C#CCOc3ccc(F)cc3)c3c(c12)OC(C)(C)C=C3	> 21 µg/mL	> 21 µg/mL		> 21 µg/mL				
CCCc1cc(=O)oc2cc(OCCN3CCCC3)c3c(c12)OC(C)(C)C=C3	19 µg/mL (≈ 49.5 µM)	> 19 µg/mL	1	19 µg/mL (≈ 49.5 µM)				
CN1CCN(Cc2cc(=O)oc3c2c2c(c4oc([N+](=O)[O-])cc43)C=CC(C)(C)O2)CC1				3 µg/mL (≈ 7.05 µM)	0.08 µg/mL (≈ 0.188 µM)	0.3 µg/mL (≈ 0.705 µM)	31	
Cc1c(F)c(=O)oc2c1c1c(c3oc([N+](=O)[O-])cc32)CCC(C)(C)O1	0.8 µg/mL (≈ 2.3 µM)	2 µg/mL (≈ 5.76 µM)	> 64	> 50 µg/mL				
CCCc1cc(=O)oc2cc(N3CCN(C(=O)NCc4ccccc4)CC3)c3c(c12)OC(C)(C)C=C3	> 24 µg/mL	> 24 µg/mL		> 24 µg/mL				
CCCCCCCNC(=O)N1CCN(c2cc3oc(=O)cc(CCC)c3c3c2C=CC(C)(C)O3)CC1	> 25 µg/mL	> 25 µg/mL		> 25 µg/mL				
CCCc1cc(=O)oc2cc(N3CCN(C(=O)Nc4ccc(C(F)(F)F)cc4)CC3)c3c(c12)OC(C)(C)C=C3	> 27 µg/mL	> 27 µg/mL		> 27 µg/mL				
CCCc1cc(=O)oc2c3c(cc(OCCN4CCOCC4)c12)OC(C)([N+](=O)[O-])C3O (racemic)	100 µg/mL (≈ 230 µM)	100 µg/mL (≈ 230 µM)	> 1	> 100 µg/mL				

— ChEMBL document CHEMBL3259717, “Synthetic calanolides with bactericidal activity against replicating and nonreplicating Mycobacterium tuberculosis” (J Med Chem, 2014)
